# Shown are actives, neighbours in structure and some others; about 2.9% of the full set was active somewhere.
# MC4R antag cAMP: blocks human MC4R cAMP signaling; inhibition, % at 6.5 µM; actives 0.48% (n = 360,000); P32245; AID 540295; MC4R-expressing cells, MTII-stimulated cAMP, LANCE TR-FRET;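 active = inhibition above its plate's cutoff, the mean of tested wells on that plate plus 3 SD, cut at about 29% in these data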;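 note: 0% = Melanotan II alone and 100% = Melanotan II plus saturating MCL0020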
# Target sequence (P32245 whole entry, looked up): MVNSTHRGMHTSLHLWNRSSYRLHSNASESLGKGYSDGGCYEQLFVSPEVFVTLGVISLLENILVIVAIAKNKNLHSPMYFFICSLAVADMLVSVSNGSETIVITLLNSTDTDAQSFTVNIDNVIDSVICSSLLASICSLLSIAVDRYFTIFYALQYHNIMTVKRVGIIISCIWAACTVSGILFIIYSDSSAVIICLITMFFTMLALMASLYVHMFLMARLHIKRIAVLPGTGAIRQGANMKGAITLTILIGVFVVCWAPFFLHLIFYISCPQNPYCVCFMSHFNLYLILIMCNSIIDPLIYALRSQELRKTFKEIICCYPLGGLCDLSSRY
#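 system = U2OS cells with stable human MC4R expression | also added = Melanotan II challenge after compound preincubation | dosing = one concentration, 6.5 µM nominal | incubation = compound 30 min, challenge 1 h, detection 1 h | measured by = TR-FRET with Eu-cAMP and labeled anti-cAMP, 671 nm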
# H9c2 TAG inh: inhibitors of triacylglycerol accumulation; H9c2 cells, Nile Red lipid (TAG) fluorescence; cells loaded with 200 µM oleic acid; inhibition, % at 12.5 µM; actives 0.66% (n = 230,000); AID 651582;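 active = pattern-corrected inhibition of lipid staining of at least 50% with the nuclear-stain viability signal not falling by more than 50%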;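 note: 0% = DMSO wells and 100% = triacsin C control wells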
# GalR3 antag: blocks the human galanin receptor 3 | O60755 | HEK293 GalR3-CNG cAMP membrane potential fluorescence; galR3 body fused to GalR1 C-terminus | inhibition, % at 3 µM | actives 0.44% (n = 360,000) | AID 651719;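 active = inhibition above the screen-wide average plus 3 SD, cut at about 13% in these data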;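 note: forskolin and galanin both at EC90 stimulate the cells; cAMP rise reported by CNG channel membrane potential dye signal; 0% = forskolin plus galanin with DMSO and 100% = forskolin alone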
# Target sequence (O60755 1-299 limits assumed): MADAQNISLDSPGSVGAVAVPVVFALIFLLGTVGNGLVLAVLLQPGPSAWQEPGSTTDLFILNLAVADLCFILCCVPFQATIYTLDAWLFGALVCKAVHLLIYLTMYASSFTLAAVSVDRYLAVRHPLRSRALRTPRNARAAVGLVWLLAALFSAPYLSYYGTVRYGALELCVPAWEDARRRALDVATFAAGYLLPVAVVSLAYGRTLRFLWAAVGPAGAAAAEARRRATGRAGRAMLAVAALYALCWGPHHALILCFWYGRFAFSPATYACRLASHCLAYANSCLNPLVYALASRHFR
# Calb FLC: C. albicans growth modulation with fluconazole | C. albicans CaCi-2 + fluconazole, Alamar Blue growth, 48 h | growth inhibition, % (test concentration not listed) | actives 0.57% (n = 300,000);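 active = growth inhibition above about 58% in most replicates, limit read from the data, passing the limit was not always enough; inconclusive = exactly half the replicates above a set limit; inactive = most replicates below a set limit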;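 note: all wells also contain fluconazole at 8 µg/ml as a sub-toxic cotreatment; 0% = median of DMSO wells and 100% = median of geldanamycin control wells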
# Efflux pump inh: antifungal efflux pump inhibition, Nile Red retention; S. cerevisiae Candida pump triplex; inhibition, % at 10 µM; actives 0.44% (n = 330,000); AID 485275;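 active = plate passing quality check with inhibition over a set limit, or well fluorescence over plate mean plus 4 SD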;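 note: Nile Red retained in pooled yeast measured as flow cytometry median fluorescence; 0% = buffer negative control and 100% = Enniatin B positive control; higher means more Nile Red kept so more efflux inhibition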
# MC4R ag barr: human MC4R agonism via beta-arrestin | activation, % at 8.9 µM | actives 0.98% (n = 360,000) | U2OS MC4R beta-arrestin complementation, luminescence; percent of melanotan II response, DMSO zero;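 active = activation above a per-plate cutoff, the mean activation of sample wells on that plate plus 3 SD, cut at about 8% in these data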
# The depositor's hits bear a star; ? = inconclusive; . = no result given; ! = repeats disagree.
SMILES,MC4R antag cAMP,H9c2 TAG inh,GalR3 antag,Calb FLC,Efflux pump inh,MC4R ag barr
Cc1ccccc1OCCCN1CCC(C(O)(c2ccccc2)c2ccccc2)CC1,.,.,-10,.,.,.
O=C(NC(=S)Nc1ccc(NC(=O)c2ccco2)cc1)c1ccccc1,5,.,0,-1,4,3
Cn1c(SCC(=O)c2ccc3c(c2)NC(=O)CO3)nc2ccccc21,27,1,-2,3,0,14*
O=[N+]([O-])c1ccc(S(=O)(=O)Nc2nc3ccccc3nc2Nc2ccccc2)cc1,12,.,3,105*,0,0
Cc1ccc(S(=O)(=O)/N=C(/c2ccccc2)N2CCOCC2)c(C)c1,24,.,-1,81*,0,1
O=C(NCc1ccc(F)cc1)C(=O)NCC1OCCN1S(=O)(=O)c1cc(F)ccc1F (configuration not stated),-2,7,-6,.,.,0
COc1ccc(-c2cnc3c(NC(C)=O)cc(-c4cccc(C(=O)N(C)C)c4)cn23)cc1OC,4,0,-3,.,.,3
O=C1NC2(CCC3(CC2)OCCO3)NN1c1ccc(Cl)cc1,23,.,-5,106*,0,-1
Cc1cccc(NS(=O)(=O)c2ccc3nc(-c4ccccc4)[nH]c3c2)c1C,-1,.,-5,6,-1,9.0*
C[C@@H]1CN(S(=O)C(C)(C)C)[C@@H](CCO)/C1=C\c1ccccc1 (some centres not stated),7,-11,-5,.,.,-3
Cc1ccc2nc(-c3ccc(SCC(=O)Nc4nnc(C)s4)nc3)[nH]c2c1,8,.,-10,-8,1,11*
COC(=O)c1cc2c(c3c4cc(C)ccc4n(S(=O)(=O)c4ccccc4)c13)C(=O)N(Cc1ccc(C(F)(F)F)cc1)C2,.,.,-6,.,.,.
CCc1ccc(C2c3[nH]c4ccccc4c3CCN2C(=O)c2ccc(=O)n(C)n2)cc1 (configuration not stated),17,3,-8,88*,0,-1
COc1ccc(-c2csc(NC(=O)CSc3nnnn3C)n2)cc1OC,-5,12,-4,1,0,-3
COC(=O)[C@@]12C[C@@H](CC(=O)NCc3ccc(OC)c(OC)c3)C(=O)N(Cc3ccccc3)C1=CCC(C)(C)C2,.,.,-7,.,.,.
CSc1cccc(NC(=O)Nc2nc3c(C)cccc3s2)c1,8,.,-11,-3,0,9.1*
O=C(COc1ccc2ccccc2c1)Nc1cccnc1Cl,13,.,-9,2,0,8.3*
Cc1nc(SCC(=O)Nc2ccc(CN3CCCC3)cc2)c2c(C)c(C)sc2n1,1,14,-6,.,0,-2
N#Cc1nc(-c2ccc(Cl)cc2)oc1NCc1cccc2c1OCO2,2,.,-7,3,-1,8.5*
COc1ccccc1N/C(=N/S(=O)(=O)c1ccc(C)cc1)c1ccc(Cl)cc1,30*,.,-2,16,0,0
O=C(CCl)Nc1cccc(S(=O)(=O)NC2=NCCCCC2)c1,6,57*,0,.,0,3
COC(=O)CNC(c1ccccc1)c1cc(Br)ccc1NC(=O)CNC(=O)OCc1ccccc1 (configuration not stated),11,.,.,-5,0,-2
CN1/C(=C\C=[N+](C)c2ccccc2)C(C)(C)c2ccccc21,-2,.,-8,105*,0,-1
CCOc1ccc(NCc2cc3c(C(C)(C)C)nn(-c4ccccc4)c3[nH]c2=O)cc1,15,.,-10,-13,0,11*
CCC1=C(OC(=O)N(CC)CC)N2C(=O)OC(=NCCc3c[nH]c4ccccc34)[C@]2(Cc2ccccc2)[C@H]2C1=CC[C@H]1C(=O)N(c3ccccc3)C(=O)[C@H]12,18,.,-2,-3,0,0
SMILES,MC4R antag cAMP,H9c2 TAG inh,GalR3 antag,Calb FLC,Efflux pump inh,MC4R ag barr
CSCC[C@H](NC(=O)Cc1c(C)c2cc3c(C)c(C)oc3cc2oc1=O)C(=O)N[C@@H](C(=O)O)c1ccccc1,9,.,-7,.,.,-1
CCCSc1cc(N)cc([N+](=O)[O-])c1,-5,13,-3,97*,0,0
O=C(CCc1ccccc1)NNC(=S)NC(=O)c1ccccc1,-13,.,-6,110*,0,-4
COc1ccc(CC(=O)O/N=C(\N)c2ccncc2)cc1,7,0,-6,-4,0,0
C=CCn1c(O)c(N=NC(=S)Nc2ccc(OC)cc2)c2ccccc21,-12,.,-4,108*,0,-2
COc1ccc(C(c2c(O)ccc3ccccc23)N2CCOCC2)c(OC)c1 (configuration not stated),5,.,-1,87*,0,-4
CC1(C)NC(=O)N(CCC(=O)Nc2ccc(C(C)(C)C)cc2)C1=O,6,7,-2,.,.,0
Cc1ccc(/C(O)=C2\C(=O)C(=O)N(CCCN3CCOCC3)C2c2ccccc2F)cc1 (configuration not stated),8,-3,2,.,.,0
CCN(CC)CCN(C(=O)c1cc2ccccc2cc1OC)c1nc2ccc(OC)cc2s1,1,.,-10,80*,0,-1
O=C(O)CCn1cc(/C=C/C(=O)c2ccc(Cl)cc2)c(-c2ccc(Br)cc2)n1,35*,.,-4,.,0,-1
CC#CC[N+](C)(C)CCCCCCCCCCCC,4,.,1,101*,0,0
Cc1ccccc1C(=O)NNC(=S)NC(=O)c1ccccc1,17,5,-1,98*,3,-3
Cc1ccc(NC(=O)C2C(C(=O)O)C3C=CC2C32CC2)cc1 (configuration not stated),1,.,-4,79*,0,-1
Cc1csc(NC(=O)COc2ccc3c(C)cc(=O)oc3c2)n1,-9,.,-3,17,0,9.4*
Cc1cc(NC(=O)CSCC(=O)Nc2ccccc2Oc2ccccc2)no1,-2,0,-3,5,0,0
O=C(c1ccc(Cn2ccc([N+](=O)[O-])n2)cc1)N1CCN(Cc2ccccc2)CC1,0,-2,-9,3,0,-1
CCOC(=O)C1c2cccc(O)c2CCN1C(C)=O (configuration not stated),9,-2,-3,.,.,-2
CC(C)(C)OC(=O)N1CCC(NC(=O)c2[nH]cnc2C(=O)Nc2ccccc2)CC1,3,22,-2,.,0,8.5*
COc1cc([C@H]2c3[nH]c4ccccc4c3C[C@H]3C(=O)N4[C@@H](c5cc(OC)c(OC)c(OC)c5)c5[nH]c6ccccc6c5C[C@H]4C(=O)N23)cc(OC)c1OC,1,50*,.,6,0,5
CCOC(=O)C1=C(O)/C(=C/c2cc(OC)c(OC)c(OC)c2)SC1=Nc1ccc(OC)cc1,-7,.,0,-6,0,8.3*
O=C(COC(=O)Cc1c(Cl)cccc1Cl)NCC1CCCO1 (configuration not stated),8,-19,14*,-1,0,-1
CCCOc1ccc(NC(=O)CC2C(=O)N(C)C(=S)N2Cc2cccs2)cc1 (configuration not stated),8,1,-2,-5,0,0
O=C(O)c1ccc(N/N=C/c2ccc(-c3cccc(Cl)c3)o2)cc1,9,84*,-7,-9,0,1
CCCSc1nc(SCC(=O)NCc2ccccc2)c2c3c(sc2n1)COC(C)(C)C3,6,56*,-6,1,0,-1
O=C1c2ccccc2[C@@H]2Cc3csc[n+]3[C@H]12,.,.,-5,.,.,.
CCCc1ccc(C2C3=C(CC(C)(C)CC3=O)NC3=C2C(=O)c2ccccc23)cc1 (configuration not stated),0,.,0,105*,0,-1

# Compound activity (PubChem BioAssay)
